Experimental data: ChEMBL document CHEMBL3352265, “Potentially bioactive organotin(IV) compounds: synthesis, characterization, in vitro bioactivities and interaction with SS-DNA” (Eur J Med Chem, 2014)
In brackets after ≈: the same amount, converted by molar mass. Activity calls are given as the source filed them. The rule behind the calls is not given here.

Tests used:
[1] = test system: Escherichia coli; assay: Antibacterial activity against Escherichia coli ATCC 15224 at 40 mg/mL after 24 hrs by disc diffusion method; format: functional; details: ATCC 15224, 24 h, read-out: DIZ
How it was run: (§1)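 Disc diffusion. Strains grown in nutrient broth at 37 °C for 24 h. 1% culture (about 10^6 CFU/mL) mixed into nutrient agar at 45 °C and poured. 4 mm paper discs received compound at 40 mg/mL stock in DMSO; final concentrations tested were […]. DMSO served as negative control, roxithromycin and cefixime as positive controls. Triplicate plates incubated at 37 °C for 24 h. Complete-inhibition zone diameter (mm) recorded as the mean of 3.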

[2] = test system: Staphylococcus aureus; assay: Antibacterial activity against Staphylococcus aureus ATCC 6538 at 40 mg/mL after 24 hrs by disc diffusion method; format: functional; details: ATCC 6538, 24 h, read-out: DIZ; how it was run: as §1
[3] = test system: Klebsiella aerogenes; assay: Antibacterial activity against Enterobacter aerogenes ATCC 13048 at 40 mg/mL after 24 hrs by disc diffusion method; format: functional; details: ATCC 13048, 24 h, read-out: DIZ; how it was run: as §1
[4] = test system: Salmonella typhimurium; assay: Antibacterial activity against Salmonella typhimurium ATCC 14028 at 40 mg/mL after 24 hrs by disc diffusion method; format: functional, Salmonella enterica subsp. enterica serovar Typhimurium; details: Salmonella enterica, ATCC 14028, 24 h; read-out: DIZ; how it was run: as §1
[5] = test system: Bordetella bronchiseptica; assay: Antibacterial activity against Bordetella bronchiseptica ATCC 4617 at 40 mg/mL after 24 hrs by disc diffusion method; format: functional; details: ATCC 4617, 24 h, read-out: DIZ; how it was run: as §1
[6] = test system: Bacillus spizizenii; assay: Antibacterial activity against Bacillus subtilis ATCC 6633 at 40 mg/mL after 24 hrs by disc diffusion method; format: functional; details: ATCC 6633, 24 h, read-out: DIZ; how it was run: as §1
[7] = test system: Escherichia coli; assay: Antibacterial activity against Escherichia coli ATCC 15224 after 18 hrs by microdilution method; format: functional; details: ATCC 15224, 18 h
How it was run: (§2)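 Broth microdilution. Twofold dilutions in culture broth at […]. Each well inoculated with bacterial suspension (10^8 CFU/mL, about 10^5 CFU/well). Sterility control and growth control (broth plus DMSO) included. Incubated at 36 °C for 18 h, in triplicate. MIC taken as the lowest concentration inhibiting growth, given in micrograms per mL.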

[8] = test system: Staphylococcus aureus; assay: Antibacterial activity against Staphylococcus aureus ATCC 6538 after 18 hrs by microdilution method; format: functional; details: ATCC 6538, 18 h; how it was run: as §2
[9] = test system: Salmonella typhimurium; assay: Antibacterial activity against Salmonella typhimurium ATCC 14028 after 18 hrs by microdilution method; format: functional, Salmonella enterica subsp. enterica serovar Typhimurium; details: Salmonella enterica, ATCC 14028, 18 h; how it was run: as §2
[10] = test system: Bordetella bronchiseptica; assay: Antibacterial activity against Bordetella bronchiseptica ATCC 4617 after 18 hrs by microdilution method; format: functional; details: ATCC 4617, 18 h; how it was run: as §2
[11] = test system: Bacillus spizizenii; assay: Antibacterial activity against Bacillus subtilis ATCC 6633 after 18 hrs by microdilution method; format: functional; details: ATCC 6633, 18 h; how it was run: as §2
[12] = test system: Aspergillus niger; assay: Antifungal activity against Aspergillus niger FCBP 0198 at 40 mg/mL after 7 days by disc diffusion method; format: functional; details: FCBP 0198, 168 h, read-out: DIZ
How it was run: (§3)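 Disc diffusion on SDA. Fungi cultured at 28 °C for 24 h. 4 mm discs received compound at 40 mg/mL stock in DMSO. DMSO served as negative control, terbinafine as positive control. Plates incubated at 28 °C for 7 days. Growth diameter (mm) measured and inhibition calculated against the negative control. MIC taken as the lowest concentration with no growth.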

[13] = test system: Aspergillus fumigatus; assay: Antifungal activity against Aspergillus fumigatus FCBP 66 at 40 mg/mL after 7 days by disc diffusion method; format: functional; details: FCBP 66, 168 h, read-out: DIZ; how it was run: as §3
[14] = test system: Aspergillus flavus; assay: Antifungal activity against Aspergillus flavus FCBP 0064 at 40 mg/mL after 7 days by disc diffusion method; format: functional; details: FCBP 0064, 168 h, read-out: DIZ; how it was run: as §3
[15] = test system: Mucor; assay: Antifungal activity against Mucor FCBP 0400 at 40 mg/mL after 7 days by disc diffusion method; format: functional; details: FCBP 0400, 168 h, read-out: DIZ; how it was run: as §3
[16] = test system: Artemia salina; assay: Cytotoxicity in brine shrimp assessed as mortality after 24 hrs; format: functional; details: read-out: LD50 (the source's name)
[17] = test system: Agrobacterium tumefaciens; assay: Antitumor activity against Agrobacterium tumefaciens -induced tumor at 1000 ug/ml after 21 days by potato disc bioassay technique; format: functional
How it was run: (§4)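 Potato disc assay with 48 h culture of A. tumefaciens At-10. Inoculum contained compound at […]. Red-skinned potatoes sterilized in 0.1% HgCl2; 8 mm × 4 mm discs placed ten per 1.5% agar plate, […] each. Incubated at 28 °C in the dark for 21 days, in triplicate. Discs stained with Lugol's and tumors counted. Percent inhibition calculated against the negative control.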

[18] = test system: Agrobacterium tumefaciens; assay: Antitumor activity against Agrobacterium tumefaciens -induced tumor at 100 ug/ml after 21 days by potato disc bioassay technique; format: functional; how it was run: as §4
[19] = test system: Agrobacterium tumefaciens; assay: Antitumor activity against Agrobacterium tumefaciens -induced tumor at 10 ug/ml after 21 days by potato disc bioassay technique; format: functional; how it was run: as §4
[20] = test system: Agrobacterium tumefaciens; assay: Antitumor activity against Agrobacterium tumefaciens -induced tumor after 21 days by potato disc bioassay technique; format: functional, organism-based; details: 504 h; how it was run: as §4
[21] = test system: Escherichia coli; assay: Induction of Escherichia coli pBR322 DNA damage assessed as open circular form at 1000 ug/ml after 60 mins by gel electrophoresis
[22] = test system: Escherichia coli; assay: Induction of Escherichia coli pBR322 DNA damage assessed as open circular form at 100 ug/ml after 60 mins by gel electrophoresis
[23] = test system: Escherichia coli; assay: Induction of Escherichia coli pBR322 DNA damage assessed as open circular form at 10 ug/ml after 60 mins by gel electrophoresis
[24] = test system: Escherichia coli; assay: Induction of Escherichia coli pBR322 DNA damage assessed as open circular form at 1 ug/ml after 60 mins by gel electrophoresis
[25] = test system: Leishmania major; assay: Antileishmanial activity against Leishmania major kwh 23 after 72 hrs using neobar counting by microscopy; format: functional, organism-based; details: kwh 23, 72 h
How it was run: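 Leishmania major promastigotes grown 7 days at 24 °C in medium 199 with 10% FBS. Samples as 10,000 ppm DMSO stocks, added to reach 200 ppm in the first row and serially diluted in 96-well plates, DMSO kept <5%. DMSO negative and amphotericin B positive controls. Incubated 72 h at 24 °C. Mortality counted in a counting chamber by light microscopy. Run 3 times. IC50 is the concentration giving 50% parasite reduction.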

For `COc1ccccc1NC(=O)CCC(=O)O`, the zone of inhibition at 40000 µg/mL [1] was 16 mm, the zone of inhibition at 40000 µg/mL [2] was 11 mm and the zone of inhibition at 40000 µg/mL [3] was 0 mm. The zone of inhibition at 40000 µg/mL [4] was 8 mm, the zone of inhibition at 40000 µg/mL [5] was 9 mm and the zone of inhibition at 40000 µg/mL [6] was 10 mm. The MIC [7] was 100 µg/mL (≈ 448 µM), the MIC [8] was 100 µg/mL (≈ 448 µM) and the MIC [9] was 200 µg/mL (≈ 896 µM). It also gave an MIC [10] of 200 µg/mL (≈ 896 µM), an MIC [11] of 200 µg/mL (≈ 896 µM) and a zone of inhibition at 40000 µg/mL [12] of 0 mm. For the same compound, the zone of inhibition at 40000 µg/mL [13] was 0 mm, the zone of inhibition at 40000 µg/mL [14] was 0 mm and the zone of inhibition at 40000 µg/mL [15] was 0 mm. It also gave an LC50 [16] of 192 µg/mL (≈ 861 µM), an Activity [17] of 62.64% and an Activity [18] of 31.14%. The Activity [19] was 5.63%, the IC50 [20] was 410 µg/mL (≈ 1840 µM) and the Activity [21] was “inactive”. The Activity [22] was “inactive”, the Activity [23] was “inactive” and the Activity [24] was “inactive”. The IC50 [25] was 0.00342 µg/mL (≈ 0.0153 µM).
